Results as given in ChEMBL document CHEMBL3867429, “Euphorbesulins A-P, Structurally Diverse Diterpenoids from Euphorbia esula” (J Nat Prod, 2016).

Tested on: Plasmodium falciparum
Experiment: Antimalarial activity against chloroquine-resistant Plasmodium falciparum Dd2 after 72 hrs by SYBR green-based fluorescence assay
Type: functional
Conditions: Dd2, 72 h
How it was run: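 Growth-inhibition assay of the chloroquine-resistant P. falciparum Dd2 strain over 72 h, read by SYBR Green fluorescence and run under a slightly modified published protocol. Artemisinin served as positive control.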

SMILES	IC50 [µM]
C=C1[C@H](OC(C)=O)[C@@H](OC(C)=O)[C@@H](OC(C)=O)C(C)(C)/C=C/[C@H](C)C(=O)[C@]2(OC(C)=O)[C@H]([C@@H](OC(=O)c3ccccc3)[C@@H](C)[C@H]2O)[C@H]1OC(C)=O	> 5
C=C1C[C@]2(O)C(=O)C(C)(C)C[C@H]2[C@@](C)(O)C(=O)[C@@]2(O)C[C@H](C)[C@H](OC(=O)c3ccccc3)[C@@H]2[C@H]1OC(=O)c1ccccc1	> 5
C=C1[C@H](OC(C)=O)[C@@H](OC(C)=O)[C@@H](OC(C)=O)C(C)(C)/C=C/[C@H](C)C(=O)[C@]2(OC(C)=O)[C@H]([C@@H](OC(C)=O)[C@@H](C)[C@H]2O)[C@H]1OC(=O)c1ccccc1	> 5
C=C1[C@H](OC(C)=O)[C@@H](OC(C)=O)[C@@H](OC(C)=O)C(C)(C)/C=C/[C@H](C)C(=O)[C@@]2(OC(C)=O)C[C@@](C)(OC(C)=O)[C@H](OC(=O)c3ccccc3)[C@@H]2[C@H]1OC(C)=O	> 5
C=C1[C@H](OC(=O)c2ccccc2)[C@@H](O)[C@@H](OC(C)=O)C(C)(C)/C=C/[C@H](C)C(=O)[C@@]2(OC(C)=O)C[C@H](C)[C@H](OC(C)=O)[C@@H]2[C@H]1OC(C)=O	> 5
C=C1[C@H](OC(=O)c2ccccc2)[C@@H](O)[C@@H](OC(C)=O)C(C)(C)/C=C/[C@H](C)C(=O)[C@@]2(OC(C)=O)C[C@@](C)(OC(C)=O)[C@H](OC(C)=O)[C@@H]2[C@H]1OC(C)=O	> 10
C[C@@H]1CC[C@H]2[C@@H](C)C(=O)O[C@@H]3O[C@@]4(C)CC[C@@H]1[C@]32OO4 [ARTEMISININ]	0.007
C=C1C[C@]2(O)C(=O)C(C)(C)C[C@H]2[C@@](C)(O)C(=O)[C@@]2(O)C[C@H](C)[C@H](OC(=O)c3ccccc3)[C@@H]2[C@H]1OC(=O)[C@H](C)C(C)C	2.41
C=C1[C@H](OC(=O)c2ccccc2)[C@@H](OC(C)=O)[C@@H](OC(C)=O)C(C)(C)/C=C/[C@H](C)C(=O)[C@]2(OC(C)=O)[C@H]([C@@H](OC(C)=O)[C@](C)(O)[C@H]2O)[C@H]1OC(=O)c1ccccc1	> 5
C=C1C[C@]2(O)C(=O)C(C)(C)C[C@H]2[C@@](C)(O)C(=O)[C@@]2(O)C[C@H](C)[C@H](OC(=O)c3ccccc3)[C@@H]2[C@H]1OC(C)=O	> 5
C=C1[C@H](OC(=O)c2ccccc2)[C@@H](OC(C)=O)[C@@H](OC(C)=O)C(C)(C)/C=C/[C@H](C)C(=O)[C@@]2(OC(C)=O)C[C@H](C)[C@H](OC(C)=O)[C@@H]2[C@H]1OC(=O)c1ccccc1	0.12
C=C1[C@H](OC(C)=O)[C@@H](OC(C)=O)[C@@H](OC(C)=O)C(C)(C)/C=C/[C@H](C)C(=O)[C@]2(O)[C@H]([C@@H](OC(C)=O)[C@@H](C)[C@H]2OC(C)=O)[C@H]1OC(=O)c1ccccc1	> 5
